In ChEMBL document CHEMBL3352730, “Synthesis and effects on cell viability of flavonols and 3-methyl ether derivatives on human leukemia cells” (Eur J Med Chem, 2014):
Calls of active or inactive are those of the source. The rule behind the calls is not given here.

Assays:
U-937 [1] = test: Induction of cell cycle arrest in human U937 cells assessed as accumulation at G2/M phase at 10 uM after 48 hrs by propidium iodide staining based flow cytometry (reference value: 19.1 +/- 1.1%); format: functional
U-937 [2] = test: Induction of cell cycle arrest in human U937 cells assessed as accumulation at G2/M phase at 10 uM after 12 hrs by propidium iodide staining based flow cytometry (reference value: 24.2 +/- 1.2%); format: functional
HL-60 [3] = test: Induction of cell cycle arrest in human HL60 cells assessed as accumulation at S phase at 10 uM after 12 hrs by propidium iodide staining based flow cytometry (reference value: 14.7 +/- 0.3%); format: functional
U-937 [4] = test: Induction of cell cycle arrest in human U937 cells assessed as accumulation at G1 phase at 1 uM after 24 hrs by propidium iodide staining based flow cytometry (reference value: 49.8 +/- 1.5%); format: functional
U-937 [5] = test: Induction of cell cycle arrest in human U937 cells assessed as accumulation at S phase at 10 uM after 24 hrs by propidium iodide staining based flow cytometry (reference value: 18.6 +/- 0.3%); format: functional
[6] = Cytotoxicity against human HL60 cells after 72 hrs by MTT assay; format: functional, cell-based; conditions: HL-60, 72 h
In short: (§1)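 MTT colorimetric assay with 72 h continuous exposure. IC50 was fitted per experiment by non-linear regression. Values are means with SE from at least three independent experiments, each run in triplicate.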

MOLT-3 [7] = test: Reduction in Bid expression in human MOLT3 cells by Western blotting method; format: functional, cell-based
In short: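 Cells (HL-60, Molt-3 or U937) were incubated with increasing concentrations of compound and harvested at 24 h. Cell lysates were then immunoblotted for Bid and other Bcl-2 family members.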

U-937 [8] = test: Induction of cell cycle arrest in human U937 cells assessed as accumulation at S phase at 3 uM after 48 hrs by propidium iodide staining based flow cytometry (reference value: 18.9 +/- 0.2%); format: functional
HL-60 [9] = test: Induction of cell cycle arrest in human HL60 cells assessed as accumulation at S phase at 1 uM after 48 hrs by propidium iodide staining based flow cytometry (reference value: 15.3 +/- 0.1%); format: functional
HL-60 [10] = test: Induction of apoptosis in human HL60 cells in presence of JNK/SAPK inhibitor SP600125 after 24 hrs by propidium iodide staining based flow cytometry; format: functional, cell-based
HL-60 [11] = test: Induction of apoptosis in human HL60 cells assessed as pro-caspase-7 cleavage by Western blotting method; format: functional, cell-based
In short: (§2)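 Cells were exposed to a range of compound concentrations and harvested at 24 h. Lysates were immunoblotted for caspase proforms and cleaved forms, and for Bcl-2 family proteins.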

[12] = Cytotoxicity against human HL60/MX1 cells after 72 hrs by MTT assay; format: functional, cell-based; conditions: HL60/MX1, 72 h; in short: as §1
MOLT-3 [13] = test: Induction of apoptosis in human MOLT3 cells assessed as pro-caspase-3 cleavage by Western blotting method; format: functional, cell-based; in short: as §2
U-937 [14] = test: Induction of cell cycle arrest in human U937 cells assessed as accumulation at S phase at 1 uM after 12 hrs by propidium iodide staining based flow cytometry (reference value: 20.5 +/- 0.8%); format: functional
U-937 [15] = test: Induction of cell cycle arrest in human U937 cells assessed as accumulation at subG1 phase at 10 uM after 24 hrs by propidium iodide staining based flow cytometry (reference value: 3.9 +/- 0.8%); format: functional
U-937 [16] = test: Induction of cell cycle arrest in human U937 cells assessed as accumulation at G1 phase at 3 uM after 24 hrs by propidium iodide staining based flow cytometry (reference value: 49.8 +/- 1.5%); format: functional
HL-60 [17] = test: Induction of cell cycle arrest in human HL60 cells assessed as accumulation at subG1 phase at 3 uM after 24 hrs by propidium iodide staining based flow cytometry (reference value: 3.4 +/- 0.3%); format: functional
[18] = target: c-Jun N-terminal kinase, JNK (Homo sapiens) (UniProt P45983+P53779+P45984); test: Increase in JNK/SAPK phosphorylation in human HL60 cells at 10 to 30 uM after 2 to 6 hrs by Western blotting method; format: cell-based; conditions: HL-60
In short: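 HL-60 cells were incubated for a time course. Extracts were immunoblotted with phospho-specific antibodies for ERK 1/2, JNK/SAPK and p38MAPK. Membranes were then stripped and reprobed for the total kinases as loading controls.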

U-937 [19] = test: Induction of apoptosis in human U937 cells assessed as pro-caspase-9 cleavage by Western blotting method; format: functional, cell-based
In short: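 U937 cells exposed to increasing concentrations of the flavonol and harvested at 24 h. Lysates were immunoblotted with antibodies that detect both the pro-caspases and their cleaved forms.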

HL-60 [20] = test: Induction of apoptosis in human HL60 cells assessed as pro-caspase-6 cleavage by Western blotting method; format: functional, cell-based; in short: as §2
HL-60 [21] = test: Induction of cell cycle arrest in human HL60 cells assessed as accumulation at subG1 phase at 1 uM after 24 hrs by propidium iodide staining based flow cytometry (reference value: 3.4 +/- 0.3%); format: functional
U-937 [22] = test: Induction of apoptosis in human U937 cells assessed as pro-caspase-8 processing at 3 and 10 uM after 6 to 24 hrs by immunoblotting method; format: functional, cell-based
In short: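 Kinetic and dose-response experiment: cells were treated with the indicated concentrations and harvested at the indicated times. Pro-caspase-8 and -9 cleavage was detected by immunoblotting with antibodies that bind both the proenzyme and the cleaved fragments.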

HL-60 [23] = test: Induction of cell cycle arrest in human HL60 cells assessed as accumulation at S phase at 1 uM after 24 hrs by propidium iodide staining based flow cytometry (reference value: 17.9 +/- 0.6%); format: functional
U-937 [24] = test: Induction of cell cycle arrest in human U937 cells assessed as accumulation at subG1 phase at 1 uM after 24 hrs by propidium iodide staining based flow cytometry (reference value: 3.9 +/- 0.8%); format: functional
U-937 [25] = test: Induction of apoptosis in human U937 cells assessed as increase in caspase 9 activity using LEHD-pNA substrate at 10 uM after 24 hrs; format: functional, cell-based
In short: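 Cells were given 10 µM for 24 h. Lysates were assayed for cleavage of DEVD-pNA (caspase-3/7), IETD-pNA (caspase-8) and LEHD-pNA (caspase-9). Results are expressed as fold over control, from three independent experiments in triplicate.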

HL-60 [26] = test: Induction of cell cycle arrest in human HL60 cells assessed as accumulation at S phase at 10 uM after 48 hrs by propidium iodide staining based flow cytometry (reference value: 15.3 +/- 0.1%); format: functional
HL-60 [27] = test: Induction of cell cycle arrest in human HL60 cells assessed as accumulation at G2/M phase at 10 uM after 48 hrs by propidium iodide staining based flow cytometry (reference value: 17.9 +/- 0.7%); format: functional
U-937 [28] = test: Induction of cell cycle arrest in human U937 cells assessed as accumulation at subG1 phase at 1 uM after 48 hrs by propidium iodide staining based flow cytometry (reference value: 6.7 +/- 0.3%); format: functional
U-937 [29] = test: Induction of cell cycle arrest in human U937 cells assessed as accumulation at G1 phase at 1 uM after 12 hrs by propidium iodide staining based flow cytometry (reference value: 45.8 +/- 0.8%); format: functional
U-937 [30] = test: Induction of Bid processing in human U937 cells by Western blotting method

- Activity [18]: Active
Structure (SMILES): O=c1c(O)c(-c2ccc(Br)cc2)oc2ccccc12
- Activity (U-937 [1]): 7%
- Activity (U-937 [2]): 19.6%
- Activity (HL-60 [3]): 15.9%
- Activity (U-937 [4]): 47.4%
- Activity (U-937 [5]): 23.7%
- IC50 [6]: 3.3 µM
- Activity (MOLT-3 [7]): Active
- Activity (U-937 [8]): 21.2%
- Activity (HL-60 [9]): 15.5%
- Activity (HL-60 [10]): Active
- Activity (HL-60 [11]): Active
- IC50 [12]: 6.5 µM
- Activity (MOLT-3 [13]): Active
- Activity (U-937 [14]): 21.5%
- Activity (U-937 [15]): 13.8%
- Activity (U-937 [16]): 42.3%
- Activity (HL-60 [17]): 5.9%
- Activity (U-937 [19]): Active
- Activity (HL-60 [20]): Active
- Activity (HL-60 [21]): 4.1%
- Activity (U-937 [22]): Active
- Activity (HL-60 [23]): 20.7%
- Activity (U-937 [24]): 3.7%
- Activity (U-937 [25]): Active
- Activity (HL-60 [26]): 7.3%
- Activity (HL-60 [27]): 5.5%
- Activity (U-937 [28]): 7%
- Activity (U-937 [29]): 45.8%
- Activity (U-937 [30]): Active
